In ChEMBL document CHEMBL1221337, “The unsaturated acyclic nucleoside analogues bearing a sterically constrained (Z)-4'-benzamido-2'-butenyl moiety: Synthesis, X-ray crystal structure study, cytostatic and antiviral activity evaluations” (Bioorg Med Chem, 2010):
Activity calls are given as the source filed them. The rule behind the calls is not given here.

What was measured:
[1] = system: Vesicular stomatitis virus; assay: Antiviral activity against Vesicular stomatitis virus infected in HEL cells assessed as inhibition of virus-induced cytopathicity; type: functional, organism-based
Vaccinia virus = assay: Antiviral activity against Vaccinia virus infected in HEL cells assessed as inhibition of virus-induced cytopathicity; type: functional, organism-based; conditions: Orthopoxvirus vaccinia
[2] = system: Vesicular stomatitis virus; assay: Antiviral activity against Vesicular stomatitis virus infected in human HeLa cells assessed as inhibition of virus-induced cytopathicity; type: functional, organism-based
Procedure, shortened: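 Confluent HeLa cultures were infected with 100 CCID50 of virus. Unadsorbed virus was removed after 1 h, and compound was added at serial concentrations (200, 40, 8…). Viral cytopathic effect was read when untreated virus-infected control wells reached full cytopathicity.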

Human alphaherpesvirus 2 = assay: Antiviral activity against HSV2 G infected in HEL cells assessed as inhibition of virus-induced cytopathicity; type: functional, organism-based; conditions: strain G
Procedure, shortened: (§1)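 Confluent cell monolayers in 96-well plates were inoculated with 100 CCID50 of virus. After 1 h adsorption, residual virus was removed. Cultures were then incubated with test compound at varying concentrations (200, 40, 8... µM). Viral cytopathicity was scored once it reached completion in untreated infected controls. Host cells: HEL for HSV-1 KOS and HSV-2 G; Vero for the Vero lines; HeLa for the HeLa lines.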

Human respirovirus 3 = assay: Antiviral activity against Parainfluenza 3 infected in Vero cells assessed as inhibition of virus-induced cytopathicity; type: functional, organism-based; procedure, shortened: as §1
SK-BR-3 = assay: Cytotoxicity against human SK-BR-3 cells after 72 hrs by MTT assay; type: functional, cell-based; conditions: SK-BR-3, 72 h
Procedure, shortened: (§2)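 Adherent cells were plated at 3000–6000 cells/well on day 0, according to doubling time. Compound was added as five 10-fold dilutions (1 × 10⁻⁸–1 × 10⁻⁴ M), with DMSO ≤0.1%, and incubated 72 h. Read-out was MTT absorbance converted to percentage growth versus untreated wells on the same plate. IC50 was obtained by linear regression between bracketing concentrations; the highest concentration was reported as ">" if not reached. Quadruplicates, three experiments.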

HeLa [3] = assay: Cytotoxicity against human HeLa cells after 72 hrs by MTT assay; type: functional, cell-based; procedure, shortened: as §2
MCF7 = assay: Cytotoxicity against human MCF7 cells after 72 hrs by MTT assay; type: functional, cell-based; conditions: MCF7, 72 h; procedure, shortened: as §2
HEp-2 = assay: Cytotoxicity against human Hep2 cells after 72 hrs by MTT assay; type: functional, cell-based; conditions: HEp-2, 72 h; procedure, shortened: as §2
SW-620 = assay: Cytotoxicity against human SW620 cells after 72 hrs by MTT assay; type: functional, cell-based; conditions: SW-620, 72 h; procedure, shortened: as §2
MIA PaCa-2 = assay: Cytotoxicity against human MIAPaCa2 cells after 72 hrs by MTT assay; type: functional, cell-based; conditions: MIA PaCa-2, 72 h; procedure, shortened: as §2
[4] = Cytotoxicity against human WI38 cells after 72 hrs by MTT assay; type: cell-based; conditions: WI-38, 72 h; procedure, shortened: as §2
Human alphaherpesvirus 1 = assay: Antiviral activity against HSV1 KOS infected in HEL cells assessed as inhibition of virus-induced cytopathicity; type: functional, organism-based; procedure, shortened: as §1
[5] = system: Mammalian orthoreovirus 1; assay: Antiviral activity against Reovirus 1 infected in Vero cells assessed as inhibition of virus-induced cytopathicity; type: functional, organism-based; procedure, shortened: as §1
Sindbis virus = assay: Antiviral activity against Sindbis virus infected in Vero cells assessed as inhibition of virus-induced cytopathicity; type: functional, organism-based; procedure, shortened: as §1
Coxsackievirus B4 [6] = assay: Antiviral activity against Coxsackievirus B4 infected in Vero cells assessed as inhibition of virus-induced cytopathicity; type: functional, organism-based; procedure, shortened: as §1
Punta Toro virus = assay: Antiviral activity against Punta Toro virus infected in Vero cells assessed as inhibition of virus-induced cytopathicity; type: functional, organism-based; procedure, shortened: as §1
Coxsackievirus B4 [7] = assay: Antiviral activity against Coxsackievirus B4 infected in human HeLa cells assessed as inhibition of virus-induced cytopathicity; type: functional, organism-based; procedure, shortened: as §1
[8] = system: Respiratory syncytial virus; assay: Antiviral activity against Respiratory syncytial virus infected in human HeLa cells assessed as inhibition of virus-induced cytopathicity; type: functional, organism-based; procedure, shortened: as §1
Influenza A virus = assay: Antiviral activity against influenza A virus H1N1; H3N2 infected in MDCK cells assessed as inhibition of virus-induced cytopathicity; type: functional, organism-based
Procedure, shortened: (§3)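 MDCK cells, nearly confluent in microtiter plates, were infected with 100 CCID50 per well. After 1 h adsorption, the inoculum was washed off. Cells were incubated with graded compound concentrations (200, 40, 8…). Cytopathicity was recorded at completion in untreated infected controls.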

Influenza B virus = assay: Antiviral activity against influenza B virus infected in MDCK cells assessed as inhibition of virus-induced cytopathicity; type: functional, organism-based; procedure, shortened: as §3
HEL = assay: Cytotoxicity against HEL cells assessed as cell viability after 3 days by coulter counting; type: cell-based; conditions: human, 72 h
Procedure, shortened: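 HEL cells were seeded at 5 × 10³ cells/well and allowed to proliferate 24 h. Medium with test compound at different concentrations was then added, and cells were incubated 3 days at 37 °C. Cell number was counted by Coulter counter. CC50 (50% reduction in cell number versus untreated controls) was read from plots of cell number (% of control) against concentration.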

Vero = assay: Cytotoxicity against african green monkey Vero cells assessed as cell viability after 3 days by coulter counting; type: cell-based; conditions: chlorocebus sabaeus, 72 h
HeLa [9] = assay: Cytotoxicity against human HeLa cells assessed as cell viability after 3 days by coulter counting; type: cell-based; conditions: 72 h
MDCK = assay: Cytotoxicity against MDCK cells assessed as cell viability after 3 days by coulter counting; type: cell-based, Canis lupus familiaris; conditions: dog, 72 h

Structure (SMILES) | inhibition [1] | inhibition (Vaccinia virus) | inhibition [2] | inhibition (Human alphaherpesvirus 2) | inhibition (Human respirovirus 3) | IC50 (SK-BR-3) [µM] | IC50 (HeLa [3]) [µM] | IC50 (MCF7) [µM] | IC50 (HEp-2) [µM] | IC50 (SW-620) [µM] | IC50 (MIA PaCa-2) [µM] | IC50 [4] [µM] | inhibition (Human alphaherpesvirus 1) | inhibition [5] | inhibition (Sindbis virus) | inhibition (Coxsackievirus B4 [6]) | inhibition (Punta Toro virus) | inhibition (Coxsackievirus B4 [7]) | inhibition [8] | inhibition (Influenza A virus) | also measured
Nc1nc(=O)n(C/C=C\CNC(=O)c2ccc(F)cc2)cc1F | inactive | inactive | inactive | inactive | inactive | > 100 | > 100 | > 100 | 32.1 | > 100 | > 100 | > 100 | inactive | inactive | inactive | inactive | inactive | inactive | inactive | inactive | inhibition (Influenza B virus): inactive; Activity (HEL): Non-toxic; Activity (Vero): Non-toxic; Activity (HeLa [9]): Non-toxic; Activity (MDCK): Non-toxic
Nc1ccn(C/C=C\CNC(=O)c2ccc(F)cc2)c(=O)n1 | inactive | inactive | inactive | inactive | inactive | > 100 | > 100 | > 100 | > 100 | > 100 | > 100 | 4 | inactive | inactive | inactive | inactive | inactive | inactive | inactive | inactive | inhibition (Influenza B virus): inactive; Activity (HEL): Non-toxic; Activity (Vero): Non-toxic; Activity (HeLa [9]): Non-toxic; Activity (MDCK): Non-toxic
Nc1ccn(C/C=C\CNC(=O)c2ccccc2)c(=O)n1 | inactive | inactive | inactive | inactive | inactive | 72 | > 100 | 31.4 | > 100 | > 100 | > 100 | 4.2 | inactive | inactive | inactive | inactive | inactive | inactive | inactive | inactive | inhibition (Influenza B virus): inactive; Activity (HEL): Non-toxic; Activity (Vero): Non-toxic; Activity (HeLa [9]): Non-toxic; Activity (MDCK): Non-toxic
Cc1cn(C/C=C\CNC(=O)c2ccc(F)cc2)c(=O)[nH]c1=O | inactive | inactive | inactive | inactive | inactive | > 100 | > 100 | 24.1 | > 100 | > 100 | > 100 | 0.1 | inactive | inactive | inactive | inactive | inactive | inactive | inactive | inactive | inhibition (Influenza B virus): inactive; Activity (HEL): Non-toxic; Activity (Vero): Non-toxic; Activity (HeLa [9]): Non-toxic; Activity (MDCK): Non-toxic
Nc1ncnc2c1ncn2C/C=C\CNC(=O)c1ccccc1 | inactive | inactive | inactive | inactive | inactive | > 100 | > 100 | > 100 | > 100 | > 100 | > 100 | > 100 | inactive | inactive | inactive | inactive | inactive | inactive | inactive | inactive | inhibition (Influenza B virus): inactive; Activity (HEL): Non-toxic; Activity (Vero): Non-toxic; Activity (HeLa [9]): Non-toxic; Activity (MDCK): Non-toxic
Cc1cn(C/C=C\CNC(=O)c2ccccc2)c(=O)[nH]c1=O | inactive | inactive | inactive | inactive | inactive | > 100 | > 100 | > 100 | > 100 | > 100 | > 100 | 4.3 | inactive | inactive | inactive | inactive | inactive | inactive | inactive | inactive | inhibition (Influenza B virus): inactive; Activity (HEL): Non-toxic; Activity (Vero): Non-toxic; Activity (HeLa [9]): Non-toxic; Activity (MDCK): Non-toxic
O=C(NC/C=C\Cn1ccc(=O)[nH]c1=O)c1ccccc1 | inactive | inactive | inactive | inactive | inactive | > 100 | 4.9 | > 100 | > 100 | > 100 | > 100 | 6.6 | inactive | inactive | inactive | inactive | inactive | inactive | inactive | inactive | inhibition (Influenza B virus): inactive; Activity (HEL): Non-toxic; Activity (Vero): Non-toxic; Activity (HeLa [9]): Non-toxic; Activity (MDCK): Non-toxic
O=C(NC/C=C\Cn1cc(F)c(=O)[nH]c1=O)c1ccccc1 | inactive | inactive | inactive | inactive | inactive | > 100 | > 100 | > 100 | 87.5 | > 100 | > 100 | > 100 | inactive | inactive | inactive | inactive | inactive | inactive | inactive | inactive | inhibition (Influenza B virus): inactive; Activity (HEL): Non-toxic; Activity (Vero): Non-toxic; Activity (HeLa [9]): Non-toxic; Activity (MDCK): Non-toxic
